From ChEMBL document CHEMBL1123989, “Effects of addition of a 2-methyl group to ethyl nipecotates (beta-meperidines) on receptor affinities and opiate agonist/antagonist activities” (J Med Chem, 1988)
The source made the active and inactive calls.

Tests used:
[1] = test system: Mus musculus; experiment: Antagonistic activity to show narcotic effect induced by subcutaneous administration of 21.08 umol/kg of morphine in mouse tail-flick test; format: functional
Method in brief: (§1)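 Male Swiss-Webster mice. Tail-flick latency read at 10, 20, 30, 45 and 60 min. % antagonism = 100 − (% agonism with morphine)/0.80, taken at peak effect. AD50 with 95% CL by Litchfield–Wilcoxon from the log-dose plot.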

[2] = target: Mu-type opioid receptor (Rattus norvegicus, UniProt P33535); experiment: Binding affinity at Opioid receptor mu 1 in rat brain membrane was determined by using curve-fitting ligands ([3H]DHM, [3H]DADL, [3H]DSLET, [3H]EKC); format: cell membranes
Method in brief: (§2)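 Rat brain membranes in Tris pH 7.7, preincubated 1 h at 37 °C to strip endogenous opioids. 12 mg tissue per tube with tritiated ligand plus competitor, 1 h at 25 °C, then filtered. Nonspecific binding defined with 1.0 μM unlabeled form of the tracer. Each curve run twice at two tracer concentrations. Affinities from simultaneous LIGAND curve-fitting.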

[3] = target: Kappa-type opioid receptor (Cavia porcellus, UniProt P41144); experiment: Binding affinity at Opioid receptor kappa 1 in guinea pig brain membrane determined by using [3H]U-69593 as radioligand; format: cell membranes
Method in brief: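 Guinea pig brain membranes prepared as for the rat assay (Tris pH 7.7, 1 h 37 °C preincubation). Displacement of [3H]U69,593 over 1 h at 25 °C, then filtered. Nonspecific binding with 1.0 μM unlabeled U69,593. Curves repeated twice at two tracer concentrations. Values by LIGAND analysis.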

[4] = target: Delta-type opioid receptor (Rattus norvegicus, UniProt P33533); experiment: Binding affinity at Opioid receptor delta 1 in rat brain membrane was determined by using curve -fitting LIGAND([3H]DHM, [3H]DADL, [3H]DSLET, [3H]EKC); format: cell membranes; method in brief: as §2
[5] = test system: Mus musculus; experiment: Effective dose to show narcotic analgesic activity was evaluated in mouse tail-flick test when administered subcutaneously; format: functional; conditions: sc
Method in brief: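 Male Swiss-Webster mice (21-28 g), pretested twice; heat lamp set for a 2-4 s baseline flick with a 6.5 s cut-off. Three doses, 10 mice/dose, given sc. Latency read at 10-60 min. % of maximum possible increase taken at peak effect. ED50 with 95% CL from a log-dose probit plot (Litchfield–Wilcoxon).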

[6] = test system: Mus musculus; experiment: Antagonistic activity to show narcotic effect induced by subcutaneous administration of 21.08 umol/Kg of morphine in mouse tail-flick test; NA=No antagonism; format: functional, organism-based; method in brief: as §1

Chain of Delta-type opioid receptor (P33533 whole entry): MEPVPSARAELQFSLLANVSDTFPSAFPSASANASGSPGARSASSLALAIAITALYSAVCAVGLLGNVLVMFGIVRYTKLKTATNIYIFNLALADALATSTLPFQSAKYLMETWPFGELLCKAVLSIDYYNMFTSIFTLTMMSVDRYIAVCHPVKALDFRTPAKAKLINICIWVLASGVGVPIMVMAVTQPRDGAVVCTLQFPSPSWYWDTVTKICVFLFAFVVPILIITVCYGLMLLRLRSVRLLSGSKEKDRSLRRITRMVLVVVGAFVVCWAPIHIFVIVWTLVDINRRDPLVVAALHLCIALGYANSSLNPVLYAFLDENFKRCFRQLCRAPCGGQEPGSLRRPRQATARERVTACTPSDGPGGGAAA
Chain of Mu-type opioid receptor (P33535 whole entry): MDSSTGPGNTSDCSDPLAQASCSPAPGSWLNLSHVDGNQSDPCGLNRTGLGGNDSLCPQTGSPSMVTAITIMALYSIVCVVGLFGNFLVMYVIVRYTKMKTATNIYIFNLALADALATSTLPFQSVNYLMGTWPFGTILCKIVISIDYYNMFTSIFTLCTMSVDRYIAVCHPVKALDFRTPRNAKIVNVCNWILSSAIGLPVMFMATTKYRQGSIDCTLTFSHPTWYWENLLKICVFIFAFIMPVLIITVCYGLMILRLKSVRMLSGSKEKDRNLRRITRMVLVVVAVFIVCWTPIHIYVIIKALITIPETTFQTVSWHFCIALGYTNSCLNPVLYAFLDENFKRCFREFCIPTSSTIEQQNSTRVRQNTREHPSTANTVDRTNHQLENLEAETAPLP
Chain of Kappa-type opioid receptor (P41144 whole entry): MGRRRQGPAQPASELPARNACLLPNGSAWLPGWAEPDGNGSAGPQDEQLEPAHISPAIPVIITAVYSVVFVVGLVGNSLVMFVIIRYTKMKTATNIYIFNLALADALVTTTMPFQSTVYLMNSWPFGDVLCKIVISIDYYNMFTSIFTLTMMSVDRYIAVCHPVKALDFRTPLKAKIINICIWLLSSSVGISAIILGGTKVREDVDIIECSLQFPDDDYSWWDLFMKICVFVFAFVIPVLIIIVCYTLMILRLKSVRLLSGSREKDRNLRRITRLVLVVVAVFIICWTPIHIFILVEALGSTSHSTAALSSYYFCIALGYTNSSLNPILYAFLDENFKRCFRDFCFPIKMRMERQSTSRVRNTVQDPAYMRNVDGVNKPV

SMILES	AD50 [1]	Kd [2]	Kd [3]	Kd [4]	ED50 [5]	AD50 [6]
CCOC(=O)[C@]1(c2cccc(O)c2)CCCN(CC2CC2)[C@H]1C	75 µM/kg	0.154 µM	0.83 µM	0.625 µM	> 452 µmol/kg	–
CCOC(=O)[C@]1(c2cccc(O)c2)CCCN(C)[C@H]1C	14 µM/kg	0.178 µM	1.9 µM	0.91 µM	> 510 µmol/kg	–
C=CCN1CC[C@]23c4c5ccc(O)c4O[C@H]2[C@@H](O)C=C[C@H]3[C@H]1C5 [NALORPHINE]	2 µM/kg	–	–	–	828 µmol/kg	–
CCOC(=O)C1(c2ccccc2)CCN(C)CC1 [MEPERIDINE]	–	–	–	–	25 µmol/kg	inactive
CCOC(=O)[C@]1(c2cccc(O)c2)CCCN(CC2CC2)C1	19 µM/kg	0.008 µM	0.12 µM	0.26 µM	68 µmol/kg	–
CCOC(=O)[C@]1(c2cccc(O)c2)CCCN(CCc2ccccc2)[C@H]1C	>198 µM/kg	0.38 µM	2.6 µM	0.17 µM	> 198 µmol/kg	–
C=CCN1CCC[C@](C(=O)OCC)(c2cccc(O)c2)[C@@H]1C	112 µM/kg	0.31 µM	0.83 µM	0.77 µM	> 118 µmol/kg	–
C=CCN1CCC[C@](C(=O)OCC)(c2cccc(O)c2)C1	>192 µM/kg	0.026 µM	0.45 µM	0.715 µM	> 229 µmol/kg	–
CCOC(=O)[C@]1(c2cccc(O)c2)CCCN(C)C1	24 µM/kg	0.036 µM	2.2 µM	4 µM	> 290 µmol/kg	–
